The results in this text go back to ChEMBL document CHEMBL5370673 (ACS Med Chem Lett, 2023).

SMILES strings stand for the structures. Active and inactive are the calls of the source. The calls are words filed in the database; no cut-off is given here.

Test [1] deals with Schistosoma mansoni. The experiment in a line: Antischistosomal activity against Schistosoma mansoni assessed as maximal effect at <= 320 uM. It counts as functional, organism-based.
Test [2] concerns Schistosoma mansoni. The test can be described thus: Antischistosomal activity against Schistosoma mansoni infected in CF1/W74 mouse assessed as reduction in parasitic flatworms viability at 500 mg/kg administered for 5 days relative to control. It counts as functional.
For test [3], the system named is Rodentolepis nana. The experiment in a line: Anti-cestodal activity against Hymenolepis nana infected in CF1/W74 mouse assessed as reduction in parasitic flatworms at 25 mg/kg relative to control. It counts as functional. Details: scale not given: the % may be the effect or the level left.
Test [4] is described as follows: Activation of Schistosoma mansoni in TRPM binding site of PZQ expressed in HEK293 cells assessed as effect in cytosolic Ca2+ level measured for 250 sec by […] NW staining based FLIPR assay. It counts as cell-based.
A short description of test [5]: Activation of Echinococcus granulosus in TRPM binding site of PZQ expressed in HEK293 cells assessed as effect in cytosolic Ca2+ level measured for 250 sec by […] NW staining based FLIPR assay. It is filed as cell-based.
Test [6] in a line: Activation of Mesocestoides corti in TRPM binding site of PZQ expressed in HEK293 cells assessed as effect in cytosolic Ca2+ level measured for 250 sec by […] NW staining based FLIPR assay. It counts as cell-based. The essentials:
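HEK293 cells transiently transfected with the individual TRPMPZQ ortholog (S. mansoni, E. granulosus or M. corti). Cytosolic Ca2+ change read by fluorescence reporter (FLIPR) across increasing analog concentrations. Untransfected HEK293 cells serve as control.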

Test [7] has as its system Echinococcus multilocularis. The experiment in a line: Anthelmintic activity against Echinococcus multilocularis MB17 protoscoleces assessed as increase in contraction at 30 uM by live cell imaging analysis. It counts as functional, organism-based.
The subject of test [8] is Echinococcus multilocularis. The experiment in a line: Anthelmintic activity against Echinococcus multilocularis MB17 protoscoleces assessed as reduction in motility at 0.001 to 100 uM measured after 0.5 hrs by live cell imaging analysis. It is filed as functional, organism-based. The note with it: dose 0.001-100 µM. In a few lines: (§1)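 E. multilocularis protoscoleces incubated ex vivo across a concentration range. Motility scored at 0.5, 12 and 24 h and expressed as % of DMSO vehicle control (mean ± SEM). IC50 taken from concentration–response curves at each time point.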

Test [9] concerns Rodentolepis nana. The experiment in a line: Anti-cestodal activity against Hymenolepis nana infected in CF1/W74 mouse assessed as reduction in parasitic flatworms at 500 mg/kg relative to control. It is filed as functional. Also noted: scale not given: the % may be the effect or the level left.
For test [10], the system named is Echinococcus multilocularis. The experiment in a line: Induction of morphological changes in Echinococcus multilocularis MB17 protoscoleces assessed as increase in contraction at 100 uM by cestode motility assay. It counts as functional, organism-based.
The subject of test [11] is Schistosoma mansoni. The experiment in a line: Antischistosomal activity against Schistosoma mansoni assessed as maximal effect at <= 3.2 uM. It counts as functional, organism-based.
In test [12] the test system is Schistosoma mansoni. The test can be described thus: Antischistosomal activity against Schistosoma mansoni infected in CF1/W74 mouse assessed as reduction in parasitic flatworms viability at 50 mg/kg administered for 5 days relative to control. It counts as functional. The note with it: time 5 day.
For test [13], the system named is Echinococcus multilocularis. The experiment in a line: Anthelmintic activity against Echinococcus multilocularis MB17 protoscoleces assessed as increase in contraction at 1 uM by live cell imaging analysis. It is filed as functional, organism-based.
Test [14] concerns Echinococcus multilocularis. The experiment in a line: Anthelmintic activity against Echinococcus multilocularis MB17 protoscoleces assessed as reduction in motility measured after 24 hrs by live cell imaging analysis. It counts as functional, organism-based. In a few lines:
as §1

The nature of test [15]: Selectivity ratio of EC50 for activation of Schistosoma mansoni in TRPM binding site of PZQ expressed in HEK293 cells to EC50 for activation of Echinococcus granulosus in TRPM binding site of PZQ expressed in HEK293 cells. It is filed as cell-based.
Test [16] in a line: Selectivity ratio of EC50 for activation of Schistosoma mansoni in TRPM binding site of PZQ expressed in HEK293 cells to EC50 for activation of Mesocestoides corti in TRPM binding site of PZQ expressed in HEK293 cells. It is filed as cell-based.
[17] abbreviates: Echinococcus granulosus, HEK293, read-out: EC50.
Setting [18] is: Mesocestoides corti, HEK293, read-out: EC50.

For the molecule `O=C(c1cccnc1)N1CC(=O)N2CCc3ccccc3[C@@H]2C1`, the result in test [1] was inactive. The Activity in test [2] (time 5 day) and in test [3] was 100% each time. The EC50 – broadly, the midpoint of the concentration-response curve – in test [4] (Schistosoma mansoni, HEK293, read-out: EC50) is more than 100 µM; in test [5] (setting [17]), 1.4 µM; in test [6] (setting [18]), 0.98 µM. Moreover, the result in test [7] and in [8] was Active.

`O=C(c1ccc([N+](=O)[O-])cc1)N1CC(=O)N2CCc3ccccc3C2C1` (centres undefined): in test [1], the outcome was inactive. Also, the Activity in [2] (time 5 day) is less than 90%; in test [9], 100%. Besides, the EC50 result in [4] (hek293), in [5] (hek293) and in test [6] (hek293) was “Not Active” in each case.

`CN(C)c1ccc(C(=O)N2CC(=O)N3CCc4ccccc4C3C2)cc1` (centres undefined): the outcome in test [1] was inactive. The Activity in test [2] (time 5 day) and in test [3] was 100% in each case. The EC50 entry in test [4] (hek293), in [5] (hek293) and in test [6] (hek293) was “Not Active” throughout.

As to `N[C@H]1CC[C@@H](C(=O)N2CC(=O)N3CCc4ccccc4C3C2)CC1` (some centres undefined), the outcome in test [1] and in [2] (time 5.0 day) was inactive. For the same molecule, in test [9], the Activity is recorded as less than 90%. Also, the EC50 entry is “Not Active” in test [4] (hek293), more than 100 µM in test [5] (setting [17]) and more than 100 µM in [6] (setting [18]).

With `O=C(c1cccnc1)N1CC(=O)N2CCc3ccccc3[C@H]2C1`, the outcome in test [1] and in [2] (time 5.0 day) was inactive. Besides, the Activity in test [9] turned out to be 100%. Further, the EC50 entry was “Not Active” in [4] (hek293), 22 µM in test [5] (setting [17]) and 16 µM in test [6] (setting [18]). Further, the outcome in test [10] and in test [8] was Active.

With `O=C(C1CC1)N1CC(=O)N2CCc3ccccc3C2C1` (centres undefined), the outcome in test [1] was inactive. The Activity in test [2] (time 5 day) is on record as less than 90%; in [9], 100%. The EC50 entry in test [4] (hek293) was “Not Active”; in test [5] (setting [17]) it was 53 µM; in [6] (setting [18]), 65 µM.

Take `O=C(C1CCCCC1)N1CC(=O)N2CCc3ccccc3[C@@H]2C1` [PRAZIQUANTEL, (R)-]: in test [11], the result was Active. For the same molecule, the Activity in test [12] and in [3] was 100% each time. In addition, the EC50 in test [6] (setting [18]) was 0.08 µM.

For `O=C(C1CCCCC1)N1CC(=O)N2CCc3ccccc3C2C1` (racemic) [PRAZIQUANTEL], the result in test [11], in test [13], in test [14] and in [8] was Active. The Activity in test [12] and in [3] was 100% in each case. Also, in test [6] (setting [18]), the EC50 worked out at 0.12 µM.

For the molecule `CNc1ccc(C(=O)N2CC(=O)N3CCc4ccccc4C3C2)cc1` (centres undefined), the outcome in [1] was inactive. In addition, the Activity in test [2] (time 5 day) and in test [3] was 100% in each case. For the same molecule, the EC50 result in test [4] (hek293) is “Not Active”; in test [5] (setting [17]) it was more than 100 µM; in test [6] (setting [18]), more than 100 µM.

Take `O=C(c1cccnc1)N1CC(=O)N2CCc3ccccc3C2C1` (racemic): the outcome in test [1] was Active. The figures for the Activity in test [2] (time 5 day) and in [3] were less than 90% and 100%, respectively. Moreover, the figures for the EC50 result in [4] (hek293), in test [5] (setting [17]) and in test [6] (setting [18]) were “Not Active”, 2.3 µM and 5.3 µM, respectively.

On to `O=C(C1CCCCC1)N1CC(=O)N2CCc3ccccc3[C@H]2C1`, for which the outcome in test [1] was Active. Also, the Activity was more than 90% in test [2] (time 5 day) and 100% in test [9]. Besides, the EC50 in test [6] (setting [18]) came to 1.23 µM.

For `Nc1ccc(C(=O)N2CC(=O)N3CCc4ccccc4C3C2)cc1` (centres undefined), in test [1], the outcome was Active. The Activity in test [2] (time 5 day) and in [3] was 100% each time. The values for the EC50 in test [5] (setting [17]) and in test [6] (setting [18]) were 0.96 µM and 0.8 µM, respectively. For the same molecule, the Ratio EC50 in test [15] and in [16] was 8 throughout.
